In ChEMBL document CHEMBL3045950, “Design, synthesis, and analysis of the quantitative structure-activity relationships of 4-phenyl-acyl-substituted 3-(2,5-dimethylphenyl)-4-hydroxy-1-azaspiro[4.5]dec-3-ene-2,8-dione derivatives” (2012):

Experiments:
Assay type in all cases: functional
Tetranychus cinnabarinus [1] = assay: Larvicidal activity against Tetranychus cinnabarinus ( carmine spider mite ) fifty third-instar mite larvae assessed as inhibition activity at 10 mg/L after 72 hr
Summary of the method: (§1)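 Test solutions were made in N,N-dimethylformamide and diluted with distilled water containing TW-80 (0.1 mL L⁻¹). Fifty third-instar larvae were dipped in the dilution for 5 s, and excess liquid was removed. Larvae were then held in an air-conditioned room, and mortality was scored at 72 h. Tests were run in triplicate, and controls were treated with water only.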

Aphis fabae [2] = assay: Insecticidal activity against Aphis fabae (black bean aphid) apterous third-instar nymphae in tender soybean shoots assessed as inhibition activity at 10 mg/L after 72 hr
Summary of the method: (§2)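 Test solutions were made in N,N-dimethylformamide and diluted to working concentration with distilled water containing TW-80 (0.1 mL L⁻¹). Aphids were dipped following a slightly modified FAO dip test. Assessment was made 72 h after treatment. Each treatment was run three times, and control groups were given water only. Deviation of values was 5%.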

Aphis fabae [3] = assay: Insecticidal activity against Aphis fabae (black bean aphid) apterous third-instar nymphae in tender soybean shoots assessed as inhibition activity at 100 mg/L after 72 hr; summary of the method: as §2
Tetranychus cinnabarinus [4] = assay: Larvicidal activity against Tetranychus cinnabarinus (carmine spider mite) fifty third-instar mite larvae assessed as inhibition activity at 100 mg/L after 72 hr; summary of the method: as §1

Row | Compound | inhibition at 10 µg/mL (Tetranychus cinnabarinus [1]) [%] | inhibition at 10 µg/mL (Aphis fabae [2]) [%] | inhibition at 100 µg/mL (Aphis fabae [3]) [%] | inhibition at 100 µg/mL (Tetranychus cinnabarinus [4]) [%]
1 | Cc1ccc(C)c(C2=C(OC(=O)Cc3cccc(Cl)c3)C3(CCC(=O)CC3)NC2=O)c1 | 3.23 | 13.6 | 44.6 | 24.7
2 | Cc1ccc(C)c(C2=C(OC(=O)Cc3ccc(F)cc3)C3(CCC(=O)CC3)NC2=O)c1 | 29.9 | 69.3 | 93.7 | 49
3 | Cc1cc(C)c(C2=C(OC(=O)CC(C)(C)C)C3(CCCC3)OC2=O)c(C)c1 [SPIROMESIFEN] | 42.1 | 14.3 | 62.5 | 80.2
4 | Cc1ccc(C)c(C2=C(OC(=O)Cc3ccccc3)C3(CCC(=O)CC3)NC2=O)c1 | 38.9 | 62.8 | 95.6 | 66.8
5 | Cc1ccc(C)c(C2=C(OC(=O)CC(C)(C)C)C3(CCC(=O)CC3)NC2=O)c1 | 8.76 | 21.6 | 62.1 | 26.1
6 | Cc1ccc(C)c(CC(=O)OC2=C(c3cc(C)ccc3C)C(=O)NC23CCC(=O)CC3)c1 | 24.6 | 37.3 | 76.2 | 61.6
7 | Cc1ccc(C)c(C2=C(OC(=O)Cc3ccc(C(F)(F)F)cc3)C3(CCC(=O)CC3)NC2=O)c1 | 49 | 60 | 98.6 | 85.3
8 | CCCC(=O)OC1=C(c2cc(C)ccc2C)C(=O)NC12CCC(=O)CC2 | 19.7 | 37.3 | 98.7 | 54.7
9 | CCC(C)(C)C(=O)OC1=C(c2ccc(Cl)cc2Cl)C(=O)OC12CCCCC2 [SPIRODICLOFEN] | 36.7 | 19.4 | 60.3 | 70.6
10 | Cc1ccc(C)c(C2=C(OC(=O)c3ccc(Cl)cc3)C3(CCC(=O)CC3)NC2=O)c1 | 9.23 | 10.8 | 68.2 | 42.9
11 | Cc1ccc(C)c(C2=C(OC(=O)Cc3ccc(Br)cc3)C3(CCC(=O)CC3)NC2=O)c1 | 5.25 | 9.78 | 47.8 | 32.5
12 | COc1ccc(CC(=O)OC2=C(c3cc(C)ccc3C)C(=O)NC23CCC(=O)CC3)cc1 | 24.4 | 87.3 | 92.1 | 80.5
13 | C/C=C/C(=O)OC1=C(c2cc(C)ccc2C)C(=O)NC12CCC(=O)CC2 | 23.4 | 34.9 | 85.6 | 58.2
14 | Cc1ccc(C)c(C2=C(OC(=O)Cc3ccc([N+](=O)[O-])cc3)C3(CCC(=O)CC3)NC2=O)c1 | 16.3 | 32.3 | 92.2 | 73.8
15 | Cc1ccc(C)c(C2=C(OC(=O)Cc3ccc(Cl)cc3Cl)C3(CCC(=O)CC3)NC2=O)c1 | 31.2 | 26.9 | 85.6 | 75.9
16 | CCOC(=O)OC1=C(c2cc(C)ccc2C)C(=O)N[C@]12CC[C@@H](OC)CC2 [SPIROTETRAMAT] | 26.3 | 96.8 | 100 | 75
17 | Cc1ccc(C)c(C2=C(OC(=O)Cc3ccc(Cl)cc3)C3(CCC(=O)CC3)NC2=O)c1 | 17.8 | 47.3 | 89.8 | 58
18 | Cc1ccc(C)c(C2=C(OC(=O)Cc3ccccc3Cl)C3(CCC(=O)CC3)NC2=O)c1 | 28.3 | 59.2 | 96.5 | 53.5
19 | CCOC(=O)OC1=C(c2cc(C)ccc2C)C(=O)NC12CCC(=O)CC2 | 30.4 | 45.9 | 93.5 | 62.3
20 | Cc1cc(C)c(CC(=O)OC2=C(c3cc(C)ccc3C)C(=O)NC23CCC(=O)CC3)c(C)c1 | 12.1 | 25.2 | 69.2 | 39.4
21 | Cc1ccc(C)c(C2=C(OC(=O)c3ccccc3)C3(CCC(=O)CC3)NC2=O)c1 | 18.2 | 29.3 | 91.8 | 49.8
22 | Cc1ccc(CC(=O)OC2=C(c3cc(C)ccc3C)C(=O)NC23CCC(=O)CC3)cc1 | 21.8 | 48.4 | 73.5 | 70.8
23 | Cc1ccc(C)c(C2=C(OC(=O)Cc3ccc(Cl)c(Cl)c3)C3(CCC(=O)CC3)NC2=O)c1 | 28.9 | 49.3 | 97.3 | 71.7
24 | Cc1ccc(C)c(C2=C(OC(=O)c3ccccc3C)C3(CCC(=O)CC3)NC2=O)c1 | 17.3 | 6.27 | 25.5 | 59.4
